Experimental data: ChEMBL document CHEMBL5303300, “EUbOPEN Chemogenomics Library - Multiplex” (2023)
Values joined by “and” are separate entries in the source; they are usually repeats but may differ in a detail not shown here. Equal entries are not always repeated.

Legend:
HEK-293T = test: Multiplex assay against HEK293T; format: toxicity, cell-based; conditions: human, number of replicates 2
Procedure, shortened: (§1)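 Hoechst33342, BioTracker Green Microtubule Cytoskeleton Dye, MitoTracker Red and Annexin V Alexa Fluor 680 were added to live cells at seeding, and imaging on a CQ1 microscope at 37°C and 5% CO2 followed compound addition. Gating by CellPathfinder machine learning separated cells into Hoechst high-intensity objects or normal cells, then normal cells into healthy, pyknosed or fragmented nuclei, then pyknosed cells into mitotic or apoptotic. Per cents of healthy-nucleus cells are reported for the tubulin, mitochondrial-mass and membrane-permeability phenotypes.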

U2OS = test: Multiplex assay against U2OS; format: toxicity, cell-based; conditions: human, number of replicates 2; procedure, shortened: as §1
[1] = 24 h, 1 µM, compound concentration 1 uM
[2] = 24 h, 10 µM, compound concentration 10 uM
[3] = 48 h, 1 µM, compound concentration 1 uM
[4] = 48 h, 10 µM, compound concentration 10 uM
[5] = 12 h, 1 µM, compound concentration 1 uM
[6] = 12 h, 10 µM, compound concentration 10 uM

SMILES: CN(C)C/C=C/C(=O)Nc1ccc(C(=O)N2CCCC(Nc3ncc(Cl)c(-c4c[nH]c5ccccc45)n3)C2)cc1 (configuration not stated)
- Population Mitochondria Different-Phenotype (%) (HEK-293T; [1]): 68% and 60%
- Population Mitotic Cells (%) (HEK-293T; [1]): 26% and 25%
- Population Normal (%) (HEK-293T; [1]): 82% and 80%
- Population Pyknosed Nuclei (%) (HEK-293T; [1]): 17% and 20%
- Population Tubulin-Different-Phenotype (%) (HEK-293T; [1]): 80% and 68%
- Total Cell Count (HEK-293T; [1]): 318 and 268
- Population Apoptotic (%) (HEK-293T; [2]): 89% and 91%
- Population Fragmented Nuclei (%) (HEK-293T; [2]): 7% and 10%
- Population Healthy Nuclei (%) (HEK-293T; [2]): 75% and 71%
- Population Hoechst High Intensity Objects (%) (HEK-293T; [2]): 28% and 25%
- Population Membrane Permeable-Phenotype (%) (HEK-293T; [2]): 5% and 2%
- Population Mitochondria Different-Phenotype (%) (HEK-293T; [2]): 78% and 79%
- Population Mitotic Cells (%) (HEK-293T; [2]): 10% and 8%
- Population Normal (%) (HEK-293T; [2]): 71% and 74%
- Population Pyknosed Nuclei (%) (HEK-293T; [2]): 17%
- Population Tubulin-Different-Phenotype (%) (HEK-293T; [2]): 88% and 86%
- Total Cell Count (HEK-293T; [2]): 313 and 357
- Population Apoptotic (%) (HEK-293T; [3]): 85% and 78%
- Population Fragmented Nuclei (%) (HEK-293T; [3]): 9% and 4%
- Population Healthy Nuclei (%) (HEK-293T; [3]): 75% and 77%
- Population Hoechst High Intensity Objects (%) (HEK-293T; [3]): 22% and 15%
- Population Membrane Permeable-Phenotype (%) (HEK-293T; [3]): 0% and 1%
- Population Mitochondria Different-Phenotype (%) (HEK-293T; [3]): 76% and 69%
- Population Mitotic Cells (%) (HEK-293T; [3]): 14% and 21%
- Population Normal (%) (HEK-293T; [3]): 77% and 84%
- Population Pyknosed Nuclei (%) (HEK-293T; [3]): 15% and 17%
- Population Tubulin-Different-Phenotype (%) (HEK-293T; [3]): 81% and 77%
- Total Cell Count (HEK-293T; [3]): 284 and 272
- Population Apoptotic (%) (HEK-293T; [4]): 75% and 83%
- Population Fragmented Nuclei (%) (HEK-293T; [4]): 8% and 17%
- Population Healthy Nuclei (%) (HEK-293T; [4]): 54%
- Population Hoechst High Intensity Objects (%) (HEK-293T; [4]): 24% and 26%
- Population Membrane Permeable-Phenotype (%) (HEK-293T; [4]): 1% and 5%
- Population Mitochondria Different-Phenotype (%) (HEK-293T; [4]): 75% and 70%
- Population Mitotic Cells (%) (HEK-293T; [4]): 25% and 16%
- Population Normal (%) (HEK-293T; [4]): 75% and 73%
- Population Pyknosed Nuclei (%) (HEK-293T; [4]): 36% and 28%
- Population Tubulin-Different-Phenotype (%) (HEK-293T; [4]): 83% and 82%
- Total Cell Count (HEK-293T; [4]): 362 and 446
- Population Apoptotic (%) (U2OS; [5]): 28% and 47%
- Population Healthy Nuclei (%) (U2OS; [5]): 61% and 77%
- Population Hoechst High Intensity Objects (%) (U2OS; [5]): 0%
- Population Membrane Permeable-Phenotype (%) (U2OS; [5]): 7% and 3%
- Population Mitochondria Different-Phenotype (%) (U2OS; [5]): 3%
- Population Mitotic Cells (%) (U2OS; [5]): 71% and 52%
- Population Normal (%) (U2OS; [5]): 100%
- Population Pyknosed Nuclei (%) (U2OS; [5]): 16% and 15%
- Population Tubulin-Different-Phenotype (%) (U2OS; [5]): 88% and 93%
- Population Apoptotic (%) (U2OS; [6]): 66% and 86%
- Population Fragmented Nuclei (%) (U2OS; [6]): 20% and 10%
- Population Healthy Nuclei (%) (U2OS; [6]): 44% and 40%
- Population Hoechst High Intensity Objects (%) (U2OS; [6]): 0%
- Population Membrane Permeable-Phenotype (%) (U2OS; [6]): 0% and 22%
- Population Mitotic Cells (%) (U2OS; [6]): 33% and 13%
- Population Normal (%) (U2OS; [6]): 100% and 99%
- Population Pyknosed Nuclei (%) (U2OS; [6]): 36% and 48%
- Population Tubulin-Different-Phenotype (%) (U2OS; [6]): 81% and 57%
- Population Apoptotic (%) (U2OS; [1]): 70% and 76%
- Population Fragmented Nuclei (%) (U2OS; [1]): 19% and 8%
- Population Healthy Nuclei (%) (U2OS; [1]): 52% and 67%
- Population Hoechst High Intensity Objects (%) (U2OS; [1]): 0%
- Population Membrane Permeable-Phenotype (%) (U2OS; [1]): 10% and 3%
- Population Mitochondria Different-Phenotype (%) (U2OS; [1]): 0% and 1%
- Population Mitotic Cells (%) (U2OS; [1]): 30% and 23%
- Population Normal (%) (U2OS; [1]): 100%
- Population Pyknosed Nuclei (%) (U2OS; [1]): 27% and 23%
- Population Tubulin-Different-Phenotype (%) (U2OS; [1]): 89% and 95%
- Population Apoptotic (%) (U2OS; [2]): 93% and 80%
- Population Fragmented Nuclei (%) (U2OS; [2]): 8% and 17%
- Population Hoechst High Intensity Objects (%) (U2OS; [2]): 5% and 0%
- Population Membrane Permeable-Phenotype (%) (U2OS; [2]): 58% and 22%
- Population Normal (%) (U2OS; [2]): 94% and 100%
- Population Pyknosed Nuclei (%) (U2OS; [2]): 80% and 43%
- Population Tubulin-Different-Phenotype (%) (U2OS; [2]): 76% and 100%
- Population Apoptotic (%) (U2OS; [3]): 90% and 83%
- Population Fragmented Nuclei (%) (U2OS; [3]): 12% and 7%
- Population Healthy Nuclei (%) (U2OS; [3]): 74% and 75%
- Population Hoechst High Intensity Objects (%) (U2OS; [3]): 0%
- Population Membrane Permeable-Phenotype (%) (U2OS; [3]): 3% and 5%
- Population Mitochondria Different-Phenotype (%) (U2OS; [3]): 1% and 3%
- Population Mitotic Cells (%) (U2OS; [3]): 10% and 16%
- Population Normal (%) (U2OS; [3]): 100%
- Population Pyknosed Nuclei (%) (U2OS; [3]): 13% and 16%
- Population Tubulin-Different-Phenotype (%) (U2OS; [3]): 98% and 97%
- Population Apoptotic (%) (U2OS; [4]): 92% and 69%
- Population Healthy Nuclei (%) (U2OS; [4]): 13% and 20%
- Population Hoechst High Intensity Objects (%) (U2OS; [4]): 1% and 0%
- Population Membrane Permeable-Phenotype (%) (U2OS; [4]): 91% and 40%
- Population Mitochondria Different-Phenotype (%) (U2OS; [4]): 83% and 60%
- Population Normal (%) (U2OS; [4]): 98% and 100%
- Population Pyknosed Nuclei (%) (U2OS; [4]): 79% and 52%
- Population Tubulin-Different-Phenotype (%) (U2OS; [4]): 100%
